Measured values reported in PubChem BioAssay AID504859 (Broad Institute, 2011).
Calls of active or inactive are those of the source.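 How the source made its calls: active means tumorsphere count inhibition of at least 15% in the mean or in any single replicate; inactive means the rest.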

Each compound was assayed on SUM159 tumorsphere formation, imaging, 9 days (assay: tumorsphere growth blockade in breast cancer cells – imaging, SUM159, single point, dry powder, set 2, orthogonal assay for breast cancer stem cell project, confirmation (AID 504859)). Conditions: at 20 µM; stronger effect = higher value.
Method in brief: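 Material: SUM159 breast cancer cells forming tumorspheres | Amount: 1000 cells per well | Schedule: Culture incubation at 37 °C under 5% CO2 | Technique: 2x transmitted-light imaging, 9 sites | Format: Low-attachment multiwell plate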

Q: How did the inhibition turn out when `Cc1ccc(/C=C/C(=O)NC2=NCCS2)cc1` was run?
A: Its inhibition is -19.9% (inactive).

Q: With `CC(C)c1ccc(/C=C/C(=O)NC2=NCCS2)cc1` as the compound, how does the inhibition read?
A: The inhibition was 15.4%.

Q: How did the inhibition turn out when `COc1ccc(/C=C/C(=O)NC2=NCCS2)c(OC)c1` was run?
A: Its inhibition is 3.49% (inactive).

Q: Which inhibition does the source give for `Cc1csc(NC(=O)c2ccc(COc3ccccc3)o2)n1` here?
A: Its inhibition is 19.1%.

Q: With `O=C(/C=C/c1ccc(Cl)c(Cl)c1)NC1=NCCS1` as the compound, how does the inhibition read?
A: The inhibition was 2.48% (inactive).

Q: `O=C(/C=C/c1ccc(-c2ccccc2)cc1)NC1=NCCS1` was tested. Which inhibition did it give?
A: Its inhibition is 20.5%.

Q: For `CCc1ccc(/C=C/C(=O)NC2=NCCS2)cc1`, which inhibition is on record?
A: The inhibition was 0.128% (inactive).

Q: `Cc1csc(NC(=O)c2ccc(COc3cccc(Cl)c3)o2)n1` was tested. Which inhibition did it give?
A: Its inhibition is 5.07% (inactive).

Q: For `O=C(NC1CCCC1)c1ccc(COc2ccccc2)o1`, which inhibition is on record?
A: The inhibition was 11% (inactive).

Q: Which inhibition does the source give for `Cc1csc(NC(=O)c2ccc(COc3ccccc3F)o2)n1` here?
A: Its inhibition is 1.67% (inactive).

Q: For `Cc1csc(NC(=O)c2ccc(COc3cccc(OC(F)(F)F)c3)o2)n1`, which inhibition is on record?
A: The inhibition was -1.1% (inactive).
